The values that follow come from ChEMBL document CHEMBL1125383, “Benzazepinone calcium channel blockers. 4. Structure-activity overview and intracellular binding site” (J Med Chem, 1992).

For data set [1], the target named is T1, Voltage-gated L-type calcium channel (Rattus norvegicus, UniProt P22002+Q02485+P27732). The data set can be described thus: Percentage decrease in blood pressure at a dose of 135 uM/kg for 12-18 hr in spontaneously hypertensive rats. It counts as functional, tissue-based. The gist of the method: (§1)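 Spontaneously hypertensive rats, n = 5, given 135 µmol/kg orally; systolic pressure recorded directly; maximum percent fall from predrug control noted within 0-6, 6-12 and 12-18 h windows after dosing; mean of five rats.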

The target in data set [2] is T1, Voltage-gated L-type calcium channel. Nature of the data set: Percentage decrease in blood pressure at a dose of 135 uM/kg for 0-6 h in spontaneously hypertensive rats. The data set is classed as functional, tissue-based. The gist of the method: as §1
Data set [3] is described as follows: Concentration required to cause 50% relaxation of maximal contraction in circumferential rabbit aorta strips in response to KCl (100 mM). It counts as functional, tissue-based, Oryctolagus cuniculus.
The target of data set [4] is T1, Voltage-gated L-type calcium channel. The data set can be described thus: Percentage decrease in blood pressure at a dose of 135 uM/kg for 6-12 hr in spontaneously hypertensive rats. The data set is classed as functional, tissue-based. The gist of the method: as §1
A short description of data set [5]: Partition coefficient (logP). It counts as physicochemical. The note with it: octanol/water.

A word on the IC50: it is the midpoint of a concentration-inhibition curve. On to `CCC[C@H]1C(=O)N(CCN(C)C)c2ccccc2C[C@H]1c1ccc(OC)cc1`, for which the figures for the “Decrease in blood pressure” value in data set [1], in data set [2] and in data set [4] were 12%, 10% and 11%, respectively. The same molecule gave an IC50 in data set [3] (Oryctolagus cuniculus, Aorta) of 340 nM.

For orientation: logP means the decadic logarithm of the partition coefficient of the neutral form, usually between octanol and water. Read a high logP as a more lipophilic compound. `COc1ccc([C@@H]2Cc3c(Cl)cccc3N(CCN(C)C)C(=O)[C@@H]2OC(C)=O)cc1`: the entries for the “Decrease in blood pressure” value in data set [1], in data set [2] and in data set [4] were 11%, 9% and 8%, respectively. Further, the logP in data set [5] stood at 2.4.

For `CSc1ccc([C@@H]2Cc3c(cccc3C(F)(F)F)N(CCN(C)C)C(=O)[C@@H]2C)cc1`, the results for the “Decrease in blood pressure” value in data set [1], in data set [2] and in data set [4] were 5%, 12% and 8%, respectively. In data set [3] (Oryctolagus cuniculus, Aorta), this molecule gave an IC50 of 730 nM.

On to `COc1ccc([C@@H]2Cc3c(cccc3C(F)(F)F)N(CCCN(C)C)C(=O)[C@@H]2C)cc1`, for which the “Decrease in blood pressure” value worked out at 24% in data set [1], 24% in data set [2] and 22% in data set [4]. The IC50 in data set [3] (Oryctolagus cuniculus, Aorta) is 1100 nM.

Regarding `C#CCN(C)CCN1C(=O)[C@H](OC(C)=O)[C@H](c2ccc(OC)cc2)Cc2c1cccc2C(F)(F)F`, the “Decrease in blood pressure” value in data set [1] was found to be 25%; in data set [2], 26%; in data set [4], 25%. This molecule also showed an IC50 in data set [3] (Oryctolagus cuniculus, Aorta) of 3300 nM.

Take `COc1ccc([C@@H]2Cc3cc(C(F)(F)F)ccc3N(CCN(C)C)C(=O)[C@@H]2CC(C)=O)cc1`: the “Decrease in blood pressure” value in data set [1] is 28%; in data set [2], 23%; in data set [4], 28%. In data set [5], this molecule registered a logP of 2.7.

As for `COc1ccc([C@@H]2Cc3cc(OC)ccc3N(CCN(C)C)C(=O)[C@@H]2OC(C)=O)cc1`, the “Decrease in blood pressure” value in data set [1] is recorded as 10%; in data set [2], 15%; in data set [4], 8%. Further, the logP in data set [5] stood at 1.2.

Consider `COc1cccc([C@@H]2Cc3cc(Cl)ccc3N(CCN(C)C)C(=O)[C@@H]2OC(C)=O)c1`, for which the “Decrease in blood pressure” value in data set [1] stood at 3%; in data set [2], 5%; in data set [4], 2%.

Take `CNCCN1C(=O)[C@H](OC(C)=O)[C@H](c2ccc(OC)cc2)Cc2c1cccc2C(F)(F)F`: the “Decrease in blood pressure” value came to 32% in data set [1], 32% in data set [2] and 34% in data set [4].

Take `COc1ccc([C@@H]2Cc3c(cccc3C(F)(F)F)N(C(C)CN(C)C)C(=O)[C@@H]2C)cc1` (stereo in doubt; 15n): in data set [2], the “Decrease in blood pressure” value amounted to 15%. Further, in data set [3], the concentration for half-maximal inhibition (IC50) worked out at 5900 nM.

Regarding `COc1ccccc1[C@@H]1Cc2cc(Cl)ccc2N(CCN(C)C)C(=O)[C@@H]1OC(C)=O`, the entries for the “Decrease in blood pressure” value in data set [1], in data set [2] and in data set [4] were 0%, 2% and 2%, respectively.

Take `COc1ccc([C@@H]2Cc3c(cccc3C(F)(F)F)N(CCN(C)C(C)C)C(=O)[C@@H]2C)cc1`: the “Decrease in blood pressure” value was determined as 14% in data set [1], 18% in data set [2] and 15% in data set [4]. Also, half-maximal inhibition in data set [3] (Oryctolagus cuniculus, Aorta) (IC50) was put at 810 nM.

`COc1ccc([C@@H]2Cc3c(cccc3C(F)(F)F)N(CCN3CCCC3)C(=O)[C@@H]2C)cc1`: the “Decrease in blood pressure” value is recorded as 11% in data set [1], 8% in data set [2] and 10% in data set [4]. Besides, the midpoint of inhibition in data set [3] (Oryctolagus cuniculus, Aorta), the IC50, lay at 1100 nM.

Turning to `COc1ccc([C@@H]2Cc3c(cccc3C(F)(F)F)N(CC(C)N(C)C)C(=O)[C@@H]2C)cc1` (stereo in doubt; 15l), the figures for the “Decrease in blood pressure” value in data set [1], in data set [2] and in data set [4] were 14%, 26% and 17%, respectively. The molecule also displayed an IC50 in data set [3] (Oryctolagus cuniculus, Aorta) of 360 nM.

As to `COc1ccc([C@@H]2Cc3c(cccc3C(F)(F)F)N(CC(C)N(C)C)C(=O)[C@@H]2C)cc1` (stereo in doubt; 15m), the figures for the “Decrease in blood pressure” value in data set [1] and in data set [4] were 12% and 16%, respectively. This molecule gave an IC50 in data set [3] of 400 nM.

Consider `CCOC(=O)c1cccc2c1C[C@@H](c1ccc(OC)cc1)[C@@H](OC(C)=O)C(=O)N2CCN(C)C`, for which the “Decrease in blood pressure” value in data set [1] is listed as 5%; in data set [2], 4%; in data set [4], 6%. Besides, in data set [5], the logP was found to be 2.2.

In the case of `CNC(=O)CN1C(=O)[C@H](OC(C)=O)[C@H](c2ccc(OC)cc2)Cc2c1cccc2C(F)(F)F`, the “Decrease in blood pressure” value in data set [1] came to 10%; in data set [2], 13%; in data set [4] it was 8%. In data set [3] (Oryctolagus cuniculus, Aorta), this molecule came in with an IC50 of 6200 nM.

With `C=CCN(C)CCN1C(=O)[C@H](OC(C)=O)[C@H](c2ccc(OC)cc2)Cc2c1cccc2C(F)(F)F`, the “Decrease in blood pressure” value in data set [1] amounted to 25%; in data set [2], 28%; in data set [4] it was 26%. In data set [3] (Oryctolagus cuniculus, Aorta), this molecule showed a concentration for half-maximal inhibition (IC50) of 170 nM.

As for `C=CC[C@H]1C(=O)N(CCN(C)C)c2ccccc2C[C@H]1c1ccc(OC)cc1`, the “Decrease in blood pressure” value in data set [1] was determined as 18%; in data set [2] it was 25%; in data set [4], 23%. Also, the logP in data set [5] came out at 3.3.

As for `COc1ccc([C@@H]2Cc3c(cccc3C(F)(F)F)N(CCN(C)CCCCc3ccccc3)C(=O)[C@@H]2OC(C)=O)cc1`, the “Decrease in blood pressure” value amounted to 24% in data set [1], 28% in data set [2] and 23% in data set [4]. This molecule also had an IC50 in data set [3] (Oryctolagus cuniculus, Aorta) of 73 nM.

Consider `COc1ccc([C@@H]2Cc3ccccc3N(CCN(C)C)C(=O)[C@@H]2OC(C)=O)cc1`, for which the “Decrease in blood pressure” value is listed as 13% in data set [1], 8% in data set [2] and 8% in data set [4]. In addition, in data set [5], the logP worked out at 1.2.

Regarding `COc1ccc([C@@H]2Cc3c(cccc3C(F)(F)F)N(CC[N+](C)(C)C)C(=O)[C@@H]2C)cc1.[I-]`, the “Decrease in blood pressure” value in data set [1] is 21%; in data set [2], 25%; in data set [4] it was 22%. For the same molecule, the IC50 in data set [3] (Oryctolagus cuniculus, Aorta) stood at 6200 nM.

In the case of `CNCCN1C(=O)[C@H](OC(C)=O)[C@H](c2ccc(OCOC)cc2)Cc2c1cccc2C(F)(F)F`, the results for the “Decrease in blood pressure” value in data set [1], in data set [2] and in data set [4] were 8%, 6% and 8%, respectively.

Take `COc1ccc([C@@H]2Cc3c(cccc3C(F)(F)F)N(CCN(C)C)C(=O)[C@@H]2OC(C)=O)cc1`: the “Decrease in blood pressure” value is listed as 20% in data set [1], 31% in data set [2] and 27% in data set [4]. Further, 150 nM corresponded to half-maximal inhibition in data set [3] (Oryctolagus cuniculus, Aorta) (IC50).

As for `COc1ccc([C@@H]2Cc3c(cccc3C(F)(F)F)N(CCN(C)C)C(=O)[C@@H]2O)cc1`, the results for the “Decrease in blood pressure” value in data set [1], in data set [2] and in data set [4] were 28%, 21% and 26%, respectively. Also, in data set [5], the log partition coefficient (logP) was 2.1.

On to `COc1ccc([C@@H]2Cc3c(cccc3C(F)(F)F)N(C(C)CN(C)C)C(=O)[C@@H]2C)cc1` (stereo in doubt; 15o), for which the “Decrease in blood pressure” value in data set [1], in data set [2] and in data set [4] was 16% in each case. The concentration for half-maximal inhibition (IC50) in data set [3] was determined as 2300 nM.

Regarding `COc1ccc([C@@H]2Cc3c(cccc3C(F)(F)F)N(CCNC(C)C)C(=O)[C@@H]2C)cc1`, the “Decrease in blood pressure” value stood at 10% in data set [1], 17% in data set [2] and 15% in data set [4]. In data set [3] (Oryctolagus cuniculus, Aorta), this molecule yielded an IC50 of 950 nM.

As to `COc1ccc([C@@H]2Cc3c(cccc3C(F)(F)F)N(CCN(C(C)C)C(C)C)C(=O)[C@@H]2C)cc1`, the “Decrease in blood pressure” value in data set [1] stood at 8%; in data set [2], 14%; in data set [4], 8%. Further, inhibition in data set [3] (Oryctolagus cuniculus, Aorta) was half-maximal at 4200 nM (IC50).

With `COc1ccc([C@@H]2Cc3c(cccc3C(F)(F)F)N(CCN(C)C)C(=O)[C@@H]2C)cc1OC`, the “Decrease in blood pressure” value in data set [1] worked out at 5%; in data set [2], 3%; in data set [4], 5%. The same molecule showed an IC50 in data set [3] (Oryctolagus cuniculus, Aorta) of 3800 nM.

Take `CCCN(C)CCN1C(=O)[C@H](OC(C)=O)[C@H](c2ccc(OC)cc2)Cc2c1cccc2C(F)(F)F`: the “Decrease in blood pressure” value in data set [1] amounted to 28%; in data set [2] it was 27%; in data set [4], 26%. In addition, the half-inhibitory concentration (IC50) in data set [3] (Oryctolagus cuniculus, Aorta) was 190 nM.

On to `COc1ccc([C@@H]2Cc3c(cccc3C(F)(F)F)N(CCN(C)C(C)=O)C(=O)[C@@H]2O)cc1`, for which, in data set [3] (Oryctolagus cuniculus, Aorta), the IC50 is 2200 nM.

As to `CNCCN1C(=O)[C@H](OC(C)=O)[C@H](c2ccc(OCCOC)cc2)Cc2c1cccc2C(F)(F)F`, the “Decrease in blood pressure” value was 7% in data set [1], 5% in data set [2] and 5% in data set [4]. This molecule also returned a concentration for half-maximal inhibition (IC50) in data set [3] (Oryctolagus cuniculus, Aorta) of 39000 nM.

Turning to `C[C@H]1C(=O)N(CCN(C)C)c2cccc(C(F)(F)F)c2C[C@H]1c1ccc(O)cc1`, the “Decrease in blood pressure” value is listed as 7% in data set [1], 10% in data set [2] and 5% in data set [4]. Also, half-maximal inhibition in data set [3] (Oryctolagus cuniculus, Aorta) (IC50) was put at 160 nM.

For the molecule `CCc1ccc([C@@H]2Cc3c(cccc3C(F)(F)F)N(CCN(C)C)C(=O)[C@@H]2C)cc1`, the “Decrease in blood pressure” value in data set [1] came out at 13%; in data set [2], 20%; in data set [4], 14%. In data set [3] (Oryctolagus cuniculus, Aorta), this molecule came in with an IC50 of 2400 nM.

Regarding `COc1ccc([C@@H]2Cc3c(cccc3C(F)(F)F)N(CCN(C)C)C(=O)[C@@H]2C)cc1`, the “Decrease in blood pressure” value in data set [1] is on record as 22%; in data set [2] it was 28%; in data set [4], 22%. The molecule further had an IC50 in data set [3] (Oryctolagus cuniculus, Aorta) of 76 nM.

Consider `CNc1ccc([C@@H]2Cc3c(cccc3C(F)(F)F)N(CCN(C)C)C(=O)[C@@H]2C)cc1`, for which the “Decrease in blood pressure” value in data set [1] is 20%; in data set [2], 14%; in data set [4] it was 18%. This molecule registered an IC50 in data set [3] (Oryctolagus cuniculus, Aorta) of 330 nM.
